Assay [1] relates to Coxsackievirus B1. Kind of assay: Antiviral activity against Coxsackie B1 strain HA 201468 was evaluated in african green monkey kidney. Type of assay: functional. The method in brief: (§1)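 Confluent Vero monolayers (4 × 10⁴ cells/well, EMEM with 10% heat-inactivated newborn bovine serum, 24 h at 37 °C, 5% CO₂) were infected per well with Cox B1 200, Reo 3 470 or VSV 2 TCID₅₀ units. After 30 min adsorption, compound was added at seven 0.5-log steps, final 5 × 10⁻⁶ to 5 × 10⁻³ M, in duplicate wells. CPE was scored microscopically 0–4 at 72 h to give VR, and ED₅₀ was checked on crystal-violet-stained plates.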

The subject of assay [2] is Coxsackievirus B1. Kind of assay: In vitro antiviral activity against Coxsackie B1 strain HA 201468 was evaluated in african green monkey kidney. Type of assay: functional. The procedure, abridged:
as §1

In assay [3] the test system is Human alphaherpesvirus 1. The assay can be described thus: Antiviral activity against Herpes simplex virus -1 strain KOS was evaluated in african green monkey kidney. Type of assay: functional.
Assay [4] has as its system Human alphaherpesvirus 2. Kind of assay: In vitro antiviral activity against Herpes simplex virus -2 strain MS was evaluated in african green monkey kidney. Type of assay: functional.
Assay [5] has as its system Human alphaherpesvirus 1. Kind of assay: In vitro antiviral activity against Herpes simplex virus -1 strain KOS was evaluated in african green monkey kidney. Type of assay: functional.
The subject of assay [6] is Human alphaherpesvirus 2. The assay can be described thus: Antiviral activity against Herpes simplex virus -2 strain MS was evaluated in african green monkey kidney. Type of assay: functional.
The subject of assay [7] is L1210. Kind of assay: In vitro antitumor activity against L1210 cell line in mice; B indicates inactive at 10e-1 mmol/L. The conditions noted are these: Mus musculus. Type of assay: functional, cell-based. The procedure, abridged:
(§2)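 Cells at 1 × 10⁶ cells/mL were incubated with filter-sterilized compound in growth medium, in duplicate, at log concentrations from 1 × 10⁻⁹ to 1 × 10⁻⁴ M. After 48 h at 37 °C, Coulter counts were taken and growth was expressed as a percentage of untreated controls. ID₅₀ is the concentration giving 50% growth inhibition.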

Assay [8] relates to P388. The assay can be described thus: In vitro antitumor activity against P388 cell line in mice; B indicates inactive at 10e-1 mmol/L. Type of assay: functional, cell-based. Conditions: Mus musculus. The method in brief:
as §2

Assay [9] concerns Human respirovirus 3. The assay can be described thus: In vitro antiviral activity against Para influenza virus type 3 strain C243 was evaluated in african green monkey kidney. Type of assay: functional.
For assay [10], the system named is Mammalian orthoreovirus 3. Kind of assay: Antiviral activity against Reovirus type 3 strain Abney was evaluated in african green monkey kidney. Type of assay: functional. The method in brief: as §1
Assay [11] has as its system Mammalian orthoreovirus 3. The assay can be described thus: In vitro antiviral activity against Reovirus type 3 strain Abney was evaluated in african green monkey kidney. Type of assay: functional. The method in brief:
as §1

Assay [12] deals with Vesicular stomatitis virus. The assay can be described thus: Antiviral activity against Vesicular stomatitis virus strain indiana was evaluated in african green monkey kidney. Type of assay: functional. The method in brief:
as §1

Assay [13] concerns Vesicular stomatitis virus. Kind of assay: In vitro antiviral activity against Vesicular stomatitis virus strain indiana was evaluated in african green monkey kidney. Type of assay: functional. The procedure, abridged:
as §1

A further assay relates to Vero. The assay can be described thus: In vitro cytotoxicity against Vero cells. Type of assay: functional, Chlorocebus sabaeus.
Assay [14] relates to Vaccinia virus. Kind of assay: Antiviral activity against Vaccinia virus strain Elstree was evaluated in african green monkey kidney. Type of assay: functional, Orthopoxvirus vaccinia.
The subject of assay [15] is Vaccinia virus. Kind of assay: In vitro antiviral activity against Vaccinia virus strain Elstree was evaluated in african green monkey kidney. Type of assay: functional, Orthopoxvirus vaccinia.
For assay [16], the system named is Human respirovirus 3. Kind of assay: Antiviral activity against Para influenza virus type 3 strain C243 was evaluated in african green monkey kidney. Type of assay: functional.
For assay [17], the system named is L1210. Kind of assay: In vitro antitumor activity against L1210 cell line in mice. Type of assay: functional, Mus musculus. The procedure, abridged: as §2
The test system of assay [18] is P388. The assay can be described thus: In vitro antitumor activity against P388 cell line in mice. Type of assay: functional, Mus musculus. The procedure, abridged: as §2
Assay [19] deals with Human alphaherpesvirus 1. The assay can be described thus: Antiviral activity against Herpes simplex virus -1 strain MS was evaluated in african green monkey kidney. Type of assay: functional.

Values joined by “and” are separate entries in the source; they are usually repeats but may differ in a detail not shown here. Equal values may be shown once. Active and inactive are the calls of the source. No cut-off for these calls is given here. Bounds are passed on as bounds.

With `N.Nc1nc(=O)n([C@@H]2O[C@@H]3CO[PH](O)(O)O[C@H]3[C@H]2O)cc1Br`, the ED50 was over 5000 µM in the assay with Coxsackievirus B1 [1]; over 5000 µM in the assay with Human alphaherpesvirus 1 [3]; 5000 µM in the assay on Human alphaherpesvirus 2 [6]; over 5000 µM in [10]; over 5000 µM in [12]; 5000 µM with Vaccinia virus [14]. This molecule also displayed an ED50 with Human respirovirus 3 [16] of over 5000 µM. Besides, the Virus rating with Coxsackievirus B1 [2] stood at 0; with Human alphaherpesvirus 2 [4] it was 0.2; in the assay on Human alphaherpesvirus 1 [5], 0.1; with Human respirovirus 3 [9] it was 0; in [11] it was 0; in assay [13], 0. This molecule returned a Virus rating in the assay on Vaccinia virus [15] of 0.1. Also, the ID50 result in the assay on L1210 [7] and with P388 [8] was “inactive” in each case. Besides, in the assay with Vero, the Cytotoxicity was 2 mM l-1 and 5 mM l-1.
On to `Nc1ccn([C@@H]2O[C@H](CO)[C@@H](O)[C@@H]2O)c(=O)n1` [CYTARABINE], for which the ED50 was 0.34 µM with Human alphaherpesvirus 1 [3], 1.1 µM in the assay with Human alphaherpesvirus 2 [6], 0.34 µM in the assay with Vaccinia virus [14] and over 500 µM in the assay on Human respirovirus 3 [16]. The Virus rating was 2.7 in the assay on Human alphaherpesvirus 2 [4], 2.7 with Human alphaherpesvirus 1 [5], 0 in the assay with Human respirovirus 3 [9] and 2.8 with Vaccinia virus [15]. Also, the ID50 stood at 2.5 µM with L1210 [17] and 1.2 µM in the assay on P388 [18]. This molecule also had a Cytotoxicity with Vero of 0.0005 mM.
Consider `Nc1nc(=O)[nH]cc1F` [FLUCYTOSINE], for which the ED50 in the assay on Human alphaherpesvirus 1 [3], with Human alphaherpesvirus 2 [6], in the assay with Vaccinia virus [14] and with Human respirovirus 3 [16] was over 5000 µM each time. Also, the Virus rating with Human alphaherpesvirus 2 [4] was found to be 0.5; in the assay on Human alphaherpesvirus 1 [5] it was 0; with Human respirovirus 3 [9] it was 0.4; with Vaccinia virus [15] it was 0. In addition, the ID50 result with L1210 [7] and in the assay on P388 [8] was “inactive” in each case. This molecule came in with a Cytotoxicity with Vero of 5 mM.
Turning to `Cl.Nc1nc(=O)n([C@@H]2O[C@H](CO)[C@@H](O)[C@H]2O)cc1F`, the ED50 in the assay on Human alphaherpesvirus 1 [3] is 20 µM; in the assay on Human alphaherpesvirus 2 [6] it was under 0.5 µM; in the assay with Vaccinia virus [14], 5e-05 µM; with Human respirovirus 3 [16] it was 130 µM. In addition, the Virus rating was determined as 2.1 in the assay on Human alphaherpesvirus 2 [4], 1 with Human alphaherpesvirus 1 [5], 0.8 with Human respirovirus 3 [9] and 1.3 in the assay with Vaccinia virus [15]. The ID50 stood at 2.6 µM with L1210 [17] and 3 µM in the assay on P388 [18].
With `Nc1nc(=O)n([C@@H]2O[C@H](COP(=O)(O)O)[C@@H](O)[C@H]2O)cc1F`, the Virus rating in the assay with Human alphaherpesvirus 2 [4] was 2; in the assay with Human alphaherpesvirus 1 [5], 1.2; in the assay with Human respirovirus 3 [9], 1; with Vaccinia virus [15], 1.4. In addition, the ED50 in the assay on Human alphaherpesvirus 2 [6] was under 0.5 µM; in the assay on Vaccinia virus [14] it was 9e-05 µM; in the assay on Human respirovirus 3 [16] it was 20 µM; in the assay with Human alphaherpesvirus 1 [19], 20 µM. The ID50 in the assay on L1210 [17] was determined as 3.4 µM; in the assay on P388 [18], 3.1 µM.
Consider `N.Nc1nc(=O)n([C@@H]2O[C@@H]3CO[PH](O)(O)O[C@H]3[C@H]2O)cc1Cl`, for which the ED50 (in the assay on Coxsackievirus B1 [1]; in the assay with Human alphaherpesvirus 1 [3]; in the assay with Human alphaherpesvirus 2 [6]; in [10]; in [12]; with Vaccinia virus [14]) was over 5000 µM throughout. The molecule also yielded an ED50 in the assay with Human respirovirus 3 [16] of over 5000 µM. Besides, the Virus rating came out at 0 in the assay with Coxsackievirus B1 [2]; 0.1 in the assay on Human alphaherpesvirus 2 [4]; 0 in the assay on Human alphaherpesvirus 1 [5]; 0 in the assay on Human respirovirus 3 [9]; 0 in assay [11]; 0 in assay [13]. For the same molecule, the Virus rating in the assay with Vaccinia virus [15] is on record as 0. Moreover, the ID50 entry with L1210 [7] and in the assay with P388 [8] was “inactive” each time. Besides, in the assay with Vero, the Cytotoxicity amounted to 5 mM.
As to `N.Nc1nc(=O)n([C@@H]2O[C@@H]3CO[PH](O)(O)O[C@H]3[C@H]2O)cc1F`, the ED50 in the assay with Coxsackievirus B1 [1] was over 5000 µM; with Human alphaherpesvirus 1 [3], 220 µM; in the assay with Human alphaherpesvirus 2 [6] it was 92 µM; in [10] it was over 5000 µM; in [12], 5000 µM; in the assay on Vaccinia virus [14] it was 290 µM. Also, the ED50 in the assay with Human respirovirus 3 [16] was over 5000 µM. Further, the Virus rating in the assay on Coxsackievirus B1 [2] stood at 0; in the assay with Human alphaherpesvirus 2 [4] it was 0.9; with Human alphaherpesvirus 1 [5], 0.6; with Human respirovirus 3 [9] it was 0.1; in [11], 0; in assay [13], 0.2. In the assay with Vaccinia virus [15], this molecule showed a Virus rating of 0.6. Also, the ID50 with L1210 [17] and with P388 [18] was 0.31 µM each time. Moreover, the Cytotoxicity in the assay with Vero was 0.2 mM l-1 and 0.5 mM l-1.
With `N.Nc1nc(=O)n([C@@H]2O[C@@H]3CO[PH](O)(O)O[C@H]3[C@H]2O)cc1I`, the ED50 (in the assay on Coxsackievirus B1 [1]; in the assay on Human alphaherpesvirus 1 [3]; in the assay on Human alphaherpesvirus 2 [6]; in assay [10]; in [12]; with Vaccinia virus [14]) was over 5000 µM each time. In addition, the ED50 in the assay with Human respirovirus 3 [16] was over 5000 µM. The Virus rating in the assay on Coxsackievirus B1 [2] turned out to be 0; in the assay on Human alphaherpesvirus 2 [4] it was 0; in the assay with Human alphaherpesvirus 1 [5], 0; with Human respirovirus 3 [9] it was 0; in assay [11], 0; in [13] it was 0.2. Also, the Virus rating in the assay with Vaccinia virus [15] amounted to 0. Further, the ID50 result in the assay on L1210 [7] and in the assay on P388 [8] was “inactive” throughout. The Cytotoxicity with Vero is 2 mM l-1 and 5 mM l-1.

These data come from ChEMBL document CHEMBL1122970, “Synthesis and antitumor and antiviral activities of a series of 1-beta-D-ribofuranosyl-5-halocytosine (5-halocytidine) cyclic 3',5'-monophosphates” (1985).
